Ki data for two molecules are collected here from ChEMBL document CHEMBL1142277, “Toward a structure-based model of salvinorin A recognition of the kappa-opioid receptor” (J Med Chem, 2008).

A word on the Ki: it is a measure of affinity in units of concentration, obtained from inhibition or displacement. Lower therefore signals tighter binding.

Common to all, as to type: cell-based
Experiment [1] can be described thus: Displacement of [3H]diprenorphine from chimeric rat kappa opioid receptor (1-141)/mu opioid receptor (151-233)/kappa opioid receptor (228-380) expressed in HEK293 cells. The method in brief:
(§1)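 Whole-cell binding: HEK-293 cells transiently transfected (calcium phosphate, 10–20 µg pcDNA) with wild-type, point-mutant or chimeric receptor, harvested 48–72 h later, washed and resuspended in 25 mM HEPES pH 7.4. Incubated with [3H]-diprenorphine, room temperature, 90 min. Separation by filtration on PEI-presoaked GF/C filters, scintillation counting. Nonspecific binding with 100 µM naloxone, norBNI or salvinorin A. Triplicates, nonlinear regression.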
In general terms: Loss of bound radioactivity is the signal in a displacement assay; it reports binding, not function.

A short description of experiment [2]: Displacement of [3H]diprenorphine from chimeric rat mu opioid receptor (1-150)/kappa opioid receptor (142-380) expressed in HEK293 cells. The method in brief: as §1
Experiment [3] can be described thus: Displacement of [3H]diprenorphine from chimeric rat kappa opioid receptor (1-141)/mouse delta opioid receptor (132-372) expressed in HEK293 cells. In short, it runs like this: as §1
A short description of experiment [4]: Displacement of [3H]diprenorphine from chimeric rat kappa opioid receptor (1-227)/mouse delta opioid receptor (215-372) expressed in HEK293 cells. The method in brief: as §1
Experiment [5] concerns the target Mu-type opioid receptor (Rattus norvegicus, UniProt P33535). Put plainly: Displacement of [3H]diprenorphine from rat mu opioid receptor expressed in HEK293 cells. The method in brief:
as §1

Experiment [6] is described as follows: Displacement of [3H]diprenorphine from chimeric rat kappa opioid receptor (1-141)/mu opioid receptor (151-398) expressed in HEK293 cells. The method in brief:
as §1

Experiment [7] is described as follows: Displacement of [3H]diprenorphine from chimeric rat mu opioid receptor (1-150)/kappa opioid receptor (142-227)/mu opioid receptor (234-398) expressed in HEK293 cells. The method in brief:
as §1

The nature of experiment [8]: Displacement of [3H]diprenorphine from chimeric rat mu opioid receptor (1-233)/kappa opioid receptor (228-380) expressed in HEK293 cells. The method in brief: as §1
Experiment [9] can be described thus: Displacement of [3H]diprenorphine from chimeric rat kappa opioid receptor (1-227)/mu opioid receptor (234-398) expressed in HEK293 cells. The method in brief: as §1
Experiment [10] deals with Mu-type opioid receptor (Rattus norvegicus, UniProt P33535, W318A). Put plainly: Displacement of [3H]diprenorphine from rat mu opioid receptor W318A mutant expressed in HEK293 cells. The method in brief:
as §1

Experiment [11] has as its target Kappa-type opioid receptor (Rattus norvegicus, UniProt P34975). The experiment is described as follows: Displacement of [3H]diprenorphine from rat kappa opioid receptor expressed in HEK293 cells. The method in brief:
as §1

Experiment [12] deals with Kappa-type opioid receptor (Rattus norvegicus, UniProt P34975, Y313A). The experiment is described as follows: Displacement of [3H]diprenorphine from rat kappa opioid receptor Y313A mutant expressed in HEK293 cells. In short, it runs like this: as §1
Kappa-type opioid receptor (Rattus norvegicus, UniProt P34975, Y313A), sequence (P34975 whole entry Y313A): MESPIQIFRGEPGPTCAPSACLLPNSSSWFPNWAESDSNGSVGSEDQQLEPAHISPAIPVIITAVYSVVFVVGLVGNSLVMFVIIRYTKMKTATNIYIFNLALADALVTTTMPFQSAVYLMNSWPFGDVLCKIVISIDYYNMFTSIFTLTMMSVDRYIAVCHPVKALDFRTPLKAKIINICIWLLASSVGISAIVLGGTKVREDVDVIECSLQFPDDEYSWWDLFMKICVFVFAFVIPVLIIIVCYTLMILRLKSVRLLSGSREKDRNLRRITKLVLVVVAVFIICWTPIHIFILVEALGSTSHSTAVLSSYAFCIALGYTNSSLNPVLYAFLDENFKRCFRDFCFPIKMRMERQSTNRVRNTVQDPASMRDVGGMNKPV

Mu-type opioid receptor (Rattus norvegicus, UniProt P33535), sequence (P33535 whole entry): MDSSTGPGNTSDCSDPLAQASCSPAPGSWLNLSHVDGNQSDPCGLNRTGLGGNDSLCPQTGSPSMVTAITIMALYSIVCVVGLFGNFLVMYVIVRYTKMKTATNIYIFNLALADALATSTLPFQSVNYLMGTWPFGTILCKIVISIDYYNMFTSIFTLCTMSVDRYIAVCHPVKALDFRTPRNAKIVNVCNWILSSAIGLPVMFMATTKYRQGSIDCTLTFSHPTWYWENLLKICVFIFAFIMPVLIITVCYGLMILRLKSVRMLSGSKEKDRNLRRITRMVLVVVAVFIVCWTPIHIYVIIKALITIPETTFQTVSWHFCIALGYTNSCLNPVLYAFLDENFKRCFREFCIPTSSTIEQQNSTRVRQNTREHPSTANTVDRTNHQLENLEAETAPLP
Mu-type opioid receptor (Rattus norvegicus, UniProt P33535, W318A), sequence (P33535 whole entry W318A): as the sequence (P33535 whole entry) above, with W318A counted along it
Kappa-type opioid receptor (Rattus norvegicus, UniProt P34975), sequence (P34975 whole entry): as the sequence (P34975 whole entry Y313A) above, with A313Y counted along it

Regarding `COC(=O)[C@@H]1C[C@H](C(=O)c2ccccc2)C(=O)[C@H]2[C@@]1(C)CC[C@H]1C(=O)O[C@H](c3ccoc3)C[C@]21C`, the inhibitory constant (Ki) in [1] was 8320 nM; in experiment [2], 4110 nM; in experiment [3], > 10000 nM; in experiment [4], 450 nM; in experiment [5], 245 nM; in experiment [6] it was 1610 nM. In addition, the Ki is 615 nM in experiment [7]; 2310 nM in experiment [8]; 9400 nM in experiment [9]; 426 nM in experiment [10]; 1380 nM in experiment [11]; 3870 nM in experiment [12].

For `COC(=O)[C@@H]1C[C@H](OC(C)=O)C(=O)[C@H]2[C@@]1(C)CC[C@H]1C(=O)O[C@H](c3ccoc3)C[C@]21C` [SALVINORIN A], the Ki in [1] worked out at 522 nM; in experiment [7] it was 458 nM.
